Results reported in publication PMC11419141 (bioRxiv, 2024).
Entries after “also recorded” stand apart in the source; their conditions may differ.

Experiments:
[1] = system: Staphylococcus aureus subsp. aureus Rosenbach, ATCC 29213; experiment: Antibacterial growth assay, S. aureus; format: cell-based; conditions: for Inhibition of growth of S. aureus: at a concentration of 11.1 μM; for Antibacterial activity against S. aureus: in higher doses (100 μM)
Method in brief: (§1)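 A single colony was grown overnight in cation-adjusted Mueller Hinton broth at 37 °C, 250 rpm, then diluted 100-fold. Cultures were grown for 24 h at 37 °C with test compound as a 7-concentration series. A600 was read, followed by a BacTiter-Glo ATP luminescence read. % growth inhibition was normalized to vancomycin/amikacin positive controls and DMSO negative control.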

[2] = Total antioxidant capacity; conditions: CUPRAC, Trolox equivalent, at any one concentration tested, n=2
Method in brief: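 Test compounds from DMSO stocks were dispensed acoustically as a 7-concentration series in 384-well plates. Freshly prepared Cu(II)-neocuproine reagent was added, mixed at 650 rpm for 2 min, then incubated sealed at 25 °C. A450 of the Cu(I)-neocuproine chelate was read at 1.5 h and 3 h. A Trolox standard curve was run on every plate, with values expressed as Trolox equivalents (mM). Fold over Trolox was taken as the ratio of linear-regression coefficients; n=2.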

Mycobacterium smegmatis = experiment: Antibacterial growth assay, M. smegmatis; format: cell-based; conditions: at a high concentration of 300 μM
Method in brief: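 Mycobacterium smegmatis grown in Middlebrook 7H9 with OADC at 37 °C, 250 rpm, with test compound as a 7-concentration series. A600 read at 24 h and 48 h, then an ATP luminescence read with BacTiter-Glo. % growth inhibition normalized to vancomycin/amikacin positive controls and DMSO negative control.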

[3] = system: Klebsiella pneumoniae subsp. pneumoniae, ATCC 27736; experiment: Antibacterial growth assay, K. pneumoniae; format: cell-based; conditions: at a concentration of 300 μM
Method in brief: as §1

TZM-bl cells = experiment: Cytotoxicity to cells in the anti-HIV assay; format: cell-based; conditions: toxic to cells in anti-HIV assay
HepG2 cell line = experiment: Compound cytotoxicity in ARE assay in HepG2 cell line; format: cell-based
[4] = system: Nrf2-ARE signaling pathway in HepG2-ARE-Luc cells; experiment: ARE-Luciferase reporter assay for Nrf2 activation in HepG2 cell line; format: cell-based; conditions: Figure 5B at 10 μM
Method in brief: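 HepG2 cells stably carrying an ARE-driven firefly luciferase reporter, seeded at 10,000 cells/well in complete medium (384-well). Test compounds given as a 7-concentration series for 18 h at 37 °C, 5% CO2. Controls were TBHQ and sulforaphane (positive) and DMSO vehicle. Luminescence was read after Steady-Glo for 30 min. Fold induction was taken as treated/vehicle ×100, with vehicle set at 100%; n=2.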

CCR5-dependent BaL virus = experiment: Anti-HIV TZM-bl assay, BaL virus; format: cell-based, HIV-1; conditions: concentration not stated (any one concentration, Figure 6)
Method in brief: (§2)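 TZM-bl cells (HeLa-derived; CD4, CCR5 and CXCR4; Tat-driven luciferase) kept in DMEM with 10% heat-inactivated FBS and gentamicin. Cells seeded at 5000/well onto test compound, then given virus with 8 μg/ml DEAE-dextran. Inoculum was 150,000 RLU equivalents for NL4-3 and 20,000 for BaL.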

[5] = system: CXCR4-dependent NL4-3 virus; experiment: Anti-HIV TZM-bl assay, NL4-3 virus; format: cell-based, HIV-1; conditions: concentration not stated (any one concentration, Figure 6)
Method in brief: as §2

## Oc1cc(O)c2c(c1)O[C@H](c1ccc(O)c(O)c1)[C@H](O)C2 [(-)-Epicatechin]
[1]; Staphylococcus aureus, ATCC29213, read-out: Inhibition against S. aureus
  inhibition at 300 µM: > 50%

## OC[C@H]1O[C@@H](Oc2cc3c(O[C@@H]4O[C@H](CO)[C@@H](O)[C@H](O)[C@H]4O)cc(O)cc3[o+]c2-c2ccc(O)c(O)c2)[C@H](O)[C@@H](O)[C@@H]1O [Cyanidin 3,5-O-diglucoside]
[2]
  Total antioxidant capacity (TAC) relative to Trolox: greater than 5 fold

## OC[C@H]1O[C@@H](Oc2cc3c(O)cc(O)cc3[o+]c2-c2ccc(O)c(O)c2)[C@H](O)[C@@H](O)[C@H]1O [Cyanidin 3-O-galactoside]
[2]
  Total antioxidant capacity (TAC) relative to Trolox: greater than 5 fold

## OC[C@H]1O[C@@H](Oc2cc3c(O)cc(O)cc3[o+]c2-c2ccc(O)c(O)c2)[C@H](O)[C@@H](O)[C@@H]1O [Cyanidin 3-O-glucoside]
[1]
  Inhibition of growth of S. aureus: more than 50%
[2]
  Total antioxidant capacity (TAC) relative to Trolox: greater than 5 fold

## C[C@@H]1O[C@@H](OC[C@H]2O[C@@H](Oc3cc4c(O)cc(O)cc4[o+]c3-c3ccc(O)c(O)c3)[C@H](O)[C@@H](O)[C@@H]2O)[C@H](O)[C@H](O)[C@H]1O [Cyanidin 3-O-rutinoside]
[1]
  Inhibition of growth of S. aureus: more than 50%
[2]
  Total antioxidant capacity (TAC) relative to Trolox: greater than 5 fold
Mycobacterium smegmatis
  Inhibition of M. smegmatis: more than 50%

## OC[C@H]1O[C@@H](Oc2cc3c(O)cc(O)cc3[o+]c2-c2ccc(O)c(O)c2)[C@H](O[C@@H]2OC[C@@H](O)[C@H](O)[C@H]2O)[C@@H](O)[C@@H]1O [Cyanidin 3-O-sambubioside]
[1]
  Antibacterial activity against S. aureus: showed antibacterial activity
[2]
  Total antioxidant capacity (TAC) relative to Trolox: greater than 5 fold
Mycobacterium smegmatis
  Inhibition of M. smegmatis: more than 50%

## OC[C@H]1O[C@@H](O[C@H]2[C@H](Oc3cc4c(O)cc(O)cc4[o+]c3-c3ccc(O)c(O)c3)O[C@H](CO)[C@@H](O)[C@@H]2O)[C@H](O)[C@@H](O)[C@@H]1O [Cyanidin 3-O-sophoroside]
[1]
  Antibacterial activity against S. aureus: showed antibacterial activity
[3]
  Inhibition of growth of K. pneumoniae: more than 50%
[2]
  Total antioxidant capacity (TAC) relative to Trolox: greater than 5 fold

## C[C@@H]1O[C@@H](OC[C@H]2O[C@@H](Oc3cc4c(O)cc(O)cc4[o+]c3-c3cc(O)c(O)c(O)c3)[C@H](O)[C@@H](O)[C@@H]2O)[C@H](O)[C@H](O)[C@H]1O [Delphinidin 3-O-rutinoside]
[1]
  Inhibition of growth of S. aureus: more than 50%
[2]
  Total antioxidant capacity (TAC) relative to Trolox: greater than 5 fold

## COc1cc(/C=C/C(=O)O)ccc1O [Ferulic acid]
[2]
  Total antioxidant capacity (TAC) relative to Trolox: on the same range as Trolox

## O=C(O)c1cc(O)c(O)c(O)c1 [Gallic acid]
TZM-bl cells
  Cytotoxicity concentration: 80.42 ± 0.57 µM
[2]
  Total antioxidant capacity (TAC) relative to Trolox: greater than 5 fold

## O=c1c(O[C@@H]2O[C@H](CO)[C@H](O)[C@H](O)[C@H]2O)c(-c2ccc(O)c(O)c2)oc2cc(O)cc(O)c12 [Hyperoside (Quercetin 3-galactoside), Hyperoside (quercetin 3-galactoside)]
[2]
  Total antioxidant capacity (TAC) relative to Trolox: greater than 5 fold

## COc1cc(-c2oc3cc(O)cc(O)c3c(=O)c2O[C@@H]2O[C@H](CO)[C@@H](O)[C@H](O)[C@H]2O)ccc1O [Isorhamnetin 3-O-glucoside]
HepG2 cell line
  Cytotoxicity to the cells in ARE assay: non-cytotoxic to the cells
[2]
  Total antioxidant capacity (TAC) relative to Trolox: on the same range as Trolox
[4]
  ARE activation: activated ARE activity

## COc1cc(-c2oc3cc(O)cc(O)c3c(=O)c2O)ccc1O [Isorhamnetin]
TZM-bl cells
  Cytotoxicity concentration: 3.042 ± 0.27 µM
[2]
  Total antioxidant capacity (TAC) relative to Trolox: greater than 5 fold

## C[C@H]1O[C@H](OC[C@H]2O[C@@H](Oc3c(-c4ccc(O)cc4)oc4cc(O)cc(O)c4c3=O)[C@H](O)[C@@H](O)[C@@H]2O)[C@@H](O)[C@@H](O)[C@@H]1O [Kaempferol 3-O-rutinoside]
[2]
  Total antioxidant capacity (TAC) relative to Trolox: on the same range as Trolox

## O=c1c(O[C@@H]2O[C@H](CO)[C@@H](O)[C@H](O)[C@H]2O)c(-c2ccc(O)cc2)oc2cc(O)cc(O)c12 [Kaempferol 3-glucoside, Kaempferol 3-glucoside (astragalin)]
[2]
  Total antioxidant capacity (TAC) relative to Trolox: on the same range as Trolox

## O=c1c(O)c(-c2ccc(O)cc2)oc2cc(O)cc(O)c12 [Kaempferol]
CCR5-dependent BaL virus
  Inhibition of HIV strain BaL: didn’t significantly inhibit
TZM-bl cells
  Cytotoxicity concentration: 11.00 ± 0.62 µM
HepG2 cell line
  Cytotoxicity to the cells in ARE assay: non-cytotoxic to the cells
[5]
  Inhibition of HIV strain NL4-3: more than 65%
[4]
  ARE activation: activated ARE activity; also recorded: highest level of ARE activation

## O=c1cc(-c2ccc(O)c(O)c2)oc2cc(O)cc(O)c12 [Luteolin]
CCR5-dependent BaL virus
  Inhibition of HIV strain BaL: more than 90%
TZM-bl cells
  Cytotoxicity concentration: 4.28 ± 0.45 µM
[5]
  Inhibition of HIV strain NL4-3: more than 90%
[4]
  ARE activation: activated ARE activity

## O=c1c(O)c(-c2cc(O)c(O)c(O)c2)oc2cc(O)cc(O)c12 [Myricetin]
TZM-bl cells
  Cytotoxicity concentration: higher than 100 μM
[2]
  Total antioxidant capacity (TAC) relative to Trolox: greater than 5 fold

## O=C1C[C@@H](c2ccc(O)cc2)Oc2cc(O)cc(O)c21 [Naringenin]
HepG2 cell line
  Cytotoxicity to the cells in ARE assay: non-cytotoxic to cells
[2]
  Total antioxidant capacity (TAC) relative to Trolox: on the same range as Trolox
[4]
  ARE activation: activated ARE activity

## O=C(/C=C/c1ccc(O)c(O)c1)O[C@@H]1C[C@@](O)(C(=O)O)C[C@@H](O)[C@@H]1O [Neochlorogenic acid (3-caffeoylquinic acid)]
[2]
  Total antioxidant capacity (TAC) relative to Trolox: greater than 5 fold

## OC[C@H]1O[C@@H](Oc2cc3c(O)cc(O)cc3[o+]c2-c2ccc(O)cc2)[C@H](O)[C@@H](O)[C@@H]1O [Pelargonidin 3-O-glucoside]
[1]
  Antibacterial activity against S. aureus: showed antibacterial activity
[3]
  Inhibition of growth of K. pneumoniae: more than 50%

## COc1cc(-c2[o+]c3cc(O)cc(O)c3cc2O[C@@H]2O[C@H](CO)[C@@H](O)[C@H](O)[C@H]2O)ccc1O [Peonidin 3-O-glucoside]
[1]
  Antibacterial activity against S. aureus: showed antibacterial activity
[3]
  Inhibition of growth of K. pneumoniae: more than 50%

## O=c1c(O[C@@H]2O[C@H](CO)[C@@H](O)[C@H](O)[C@H]2O)c(-c2ccc(O)c(O)c2)oc2cc(O)cc(O)c12 [Quercetin-3-β-D-glucoside (hirsutrin), Quercetin-3-β-D-glucoside]
[2]
  Total antioxidant capacity (TAC) relative to Trolox: greater than 5 fold

## O=c1c(O)c(-c2ccc(O)c(O)c2)oc2cc(O)cc(O)c12 [Quercetin]
[1]
  Antibacterial activity against S. aureus: showed antibacterial activity
CCR5-dependent BaL virus
  Inhibition of HIV strain BaL: didn’t significantly inhibit
TZM-bl cells
  Cytotoxicity concentration: 26.41 ± 3.91 µM
HepG2 cell line
  Cytotoxicity to the cells in ARE assay: non-cytotoxic to the cells
[5]
  Inhibition of HIV strain NL4-3: more than 65%
[2]
  Total antioxidant capacity (TAC) relative to Trolox: greater than 5 fold
[4]
  ARE activation: activated ARE activity

## O=C(O)C=Cc1ccc(O)cc1 [p-Coumaric acid]
[2]
  Total antioxidant capacity (TAC) relative to Trolox: on the same range as Trolox
